Results reported in ChEMBL document CHEMBL4706770, “SD-91 as A Potent and Selective STAT3 Degrader Capable of Achieving Complete and Long-Lasting Tumor Regression” (ACS Med Chem Lett, 2021).
Active and inactive are the calls of the source. No cut-off for these calls is given here.

Experiments:
[1] = biological target: T1, Signal transducer and activator of transcription 4 (Homo sapiens) (UniProt Q14765); assay: Induction of STAT4 degradation in human SUP-M2 cells at 0.25 to 100 uM incubated for 14 hrs by Western blot analysis; format: cell-based; details: SUPM2, dose 0.25-100 µM
T1 sequence (whole entry): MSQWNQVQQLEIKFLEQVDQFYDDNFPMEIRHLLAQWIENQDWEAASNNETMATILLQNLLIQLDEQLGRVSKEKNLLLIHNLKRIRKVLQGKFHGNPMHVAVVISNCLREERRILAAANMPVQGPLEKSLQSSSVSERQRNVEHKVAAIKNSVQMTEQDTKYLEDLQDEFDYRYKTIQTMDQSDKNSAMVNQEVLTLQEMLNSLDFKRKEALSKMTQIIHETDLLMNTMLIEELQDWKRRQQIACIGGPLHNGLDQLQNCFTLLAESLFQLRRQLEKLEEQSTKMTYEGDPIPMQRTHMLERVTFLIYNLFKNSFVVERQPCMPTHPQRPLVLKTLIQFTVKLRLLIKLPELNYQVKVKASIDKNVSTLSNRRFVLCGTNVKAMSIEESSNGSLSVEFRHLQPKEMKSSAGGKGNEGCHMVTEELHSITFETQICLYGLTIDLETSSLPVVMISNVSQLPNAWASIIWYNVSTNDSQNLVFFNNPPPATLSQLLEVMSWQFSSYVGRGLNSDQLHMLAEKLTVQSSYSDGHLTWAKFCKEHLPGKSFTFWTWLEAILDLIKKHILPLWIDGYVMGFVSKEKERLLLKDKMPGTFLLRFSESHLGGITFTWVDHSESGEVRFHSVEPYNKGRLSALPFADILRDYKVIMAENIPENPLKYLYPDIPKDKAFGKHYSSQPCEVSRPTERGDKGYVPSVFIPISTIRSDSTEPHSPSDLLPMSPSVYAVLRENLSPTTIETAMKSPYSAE

[2] = biological target: T2, Signal transducer and activator of transcription 3 (Homo sapiens, UniProt P40763); assay: Induction of STAT3 degradation in human SU-DHL-1 cells incubated for 4 hrs by western blot analysis; format: cell-based
T2 sequence (P40763 whole entry): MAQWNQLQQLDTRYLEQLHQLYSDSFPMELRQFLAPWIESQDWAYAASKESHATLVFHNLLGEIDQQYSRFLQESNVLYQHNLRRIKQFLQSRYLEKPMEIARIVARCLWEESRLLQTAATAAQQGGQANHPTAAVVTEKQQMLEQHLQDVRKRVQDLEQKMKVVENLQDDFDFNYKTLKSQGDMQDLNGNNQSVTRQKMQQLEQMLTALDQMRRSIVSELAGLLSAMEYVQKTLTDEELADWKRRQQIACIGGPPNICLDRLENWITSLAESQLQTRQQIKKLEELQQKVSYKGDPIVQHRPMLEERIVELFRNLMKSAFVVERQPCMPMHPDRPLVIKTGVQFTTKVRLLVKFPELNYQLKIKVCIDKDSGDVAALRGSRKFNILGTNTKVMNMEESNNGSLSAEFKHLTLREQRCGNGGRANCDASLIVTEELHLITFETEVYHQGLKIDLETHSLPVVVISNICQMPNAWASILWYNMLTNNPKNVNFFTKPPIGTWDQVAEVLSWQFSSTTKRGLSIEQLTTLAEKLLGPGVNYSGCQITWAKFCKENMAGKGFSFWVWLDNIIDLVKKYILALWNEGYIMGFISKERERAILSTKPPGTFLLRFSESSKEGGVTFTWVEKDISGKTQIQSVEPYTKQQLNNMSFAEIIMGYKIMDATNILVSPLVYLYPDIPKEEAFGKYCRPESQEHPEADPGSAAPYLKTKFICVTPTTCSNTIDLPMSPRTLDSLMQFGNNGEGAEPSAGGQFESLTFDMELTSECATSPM
In short: (§1)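 Cells treated 4 h with compounds across 25 nM to 100 μM; STAT proteins detected by Western blot with GAPDH as loading control; STAT3 DC50 estimated by densitometry of STAT3 relative to GAPDH. Applies to MOLM-16 for all STATs, and to SU-DHL-1 and SUP-M2 for STAT3.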

[3] = Drug uptake in SCID mouse xenografted with human MOLM16 cells assessed as drug level in plasma at 50 mg/kg, iv measured after 24 hrs by LC-MS/MS; format: ADME, organism-based
In short: (§2)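 SCID mice bearing MOLM-16 xenografts given a single iv dose of 50 mg/kg. Concentrations of parent and hydrolysis product measured in plasma (ng/mL) and tumor tissue (ng/g) at 1, 6 and 24 h.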

[4] = biological target: T2, Signal transducer and activator of transcription 3; assay: Induction of STAT3 degradation in human MOLM-16 cells assessed as decrease in STAT3 level at 10 uM incubated for 4 hrs by proteomic analysis; format: cell-based; details: MOLM16
In short: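 MOLM-16 cells treated with 1 or 10 μM for 4 h. Protein levels measured by quantitative proteomics across more than 7000 proteins.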

[5] = Antitumor activity against human MOLM16 cells xenografted in SCID mouse assessed as tumor growth at 25 mg/kg, iv administered weekly measured after 2 weeks relative to control; format: functional
In short: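 SCID mice bearing MOLM-16 xenografts given compound iv once weekly at 25 or 50 mg/kg. Tumor volume and body weight measured every 2 days. Growth inhibition expressed against vehicle-treated controls.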

[6] = biological target: T2, Signal transducer and activator of transcription 3; assay: Binding affinity to recombinant STAT3 (unknown origin) assessed as inhibition constant incubated for 1 hr by fluorescence polarization assay
In short: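 Competitive fluorescence-polarization binding assay with recombinant human STAT3 protein. Ki derived from competitive binding curves.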

[7] = Drug uptake in SCID mouse xenografted with human MOLM16 cells assessed as drug level in tumor tissue at 50 mg/kg, iv measured after 24 hrs by LC-MS/MS; format: ADME, organism-based; details: read-out: Drug uptake; in short: as §2
[8] = biological target: Protein cereblon/Signal transducer and activator of transcription 4 (Homo sapiens) (UniProt Q96SW2+Q14765); assay: Protac activity at CRBN/STAT4 in human MOLM16 cells assessed as STAT4 degradation at 0.25 to 100 uM incubated for 4 hrs by Western blot analysis; format: cell-based; details: dose 0.25-100 µM; in short: as §1
Chain of Protein cereblon/Signal transducer and activator of transcription 4 (Homo sapiens) (Q96SW2 whole entry, looked up, one chain of several): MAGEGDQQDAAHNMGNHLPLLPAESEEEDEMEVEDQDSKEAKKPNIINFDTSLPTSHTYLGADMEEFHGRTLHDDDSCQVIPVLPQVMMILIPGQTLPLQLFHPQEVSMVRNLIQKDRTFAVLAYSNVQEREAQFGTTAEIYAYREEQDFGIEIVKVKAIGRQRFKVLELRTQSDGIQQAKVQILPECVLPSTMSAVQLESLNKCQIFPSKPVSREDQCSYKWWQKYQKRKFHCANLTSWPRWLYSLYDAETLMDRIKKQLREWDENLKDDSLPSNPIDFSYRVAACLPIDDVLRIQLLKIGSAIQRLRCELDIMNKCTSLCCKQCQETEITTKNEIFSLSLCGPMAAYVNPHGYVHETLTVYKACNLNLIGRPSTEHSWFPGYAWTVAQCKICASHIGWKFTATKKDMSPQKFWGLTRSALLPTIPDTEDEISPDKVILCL

[9] = biological target: T3, Protein cereblon/Signal transducer and activator of transcription 2 (Homo sapiens) (UniProt Q96SW2+P52630); assay: Protac activity at CRBN/STAT2 in human SU-DHL-1 cells […] at 0.25 to 100 uM incubated for 4 hrs by Western blot analysis; format: cell-based; details: dose lower 0.25 µM
T3 sequence (P52630 whole entry, looked up): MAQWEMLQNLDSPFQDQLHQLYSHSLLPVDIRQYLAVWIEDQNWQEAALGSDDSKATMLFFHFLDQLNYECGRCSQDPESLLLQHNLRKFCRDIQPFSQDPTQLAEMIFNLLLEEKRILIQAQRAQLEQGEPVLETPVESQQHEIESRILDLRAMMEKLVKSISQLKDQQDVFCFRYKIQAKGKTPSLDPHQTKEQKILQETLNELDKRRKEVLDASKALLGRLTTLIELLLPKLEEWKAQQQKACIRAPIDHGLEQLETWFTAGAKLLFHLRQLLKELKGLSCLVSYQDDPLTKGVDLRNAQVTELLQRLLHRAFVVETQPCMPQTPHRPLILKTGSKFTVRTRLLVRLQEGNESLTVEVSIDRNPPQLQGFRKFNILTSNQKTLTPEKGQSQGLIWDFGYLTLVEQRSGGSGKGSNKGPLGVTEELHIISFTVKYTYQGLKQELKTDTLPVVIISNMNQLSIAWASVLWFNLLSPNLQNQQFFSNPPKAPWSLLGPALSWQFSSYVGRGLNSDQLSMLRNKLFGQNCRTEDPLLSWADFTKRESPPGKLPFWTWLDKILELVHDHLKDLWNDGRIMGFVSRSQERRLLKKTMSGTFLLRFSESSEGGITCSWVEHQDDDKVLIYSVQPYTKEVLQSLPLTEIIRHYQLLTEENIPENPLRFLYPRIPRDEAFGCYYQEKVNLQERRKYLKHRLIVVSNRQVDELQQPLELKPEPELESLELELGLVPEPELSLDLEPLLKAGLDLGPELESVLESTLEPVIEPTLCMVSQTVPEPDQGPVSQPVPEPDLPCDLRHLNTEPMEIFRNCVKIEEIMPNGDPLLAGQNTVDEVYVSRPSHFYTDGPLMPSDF
T3 sequence (Q96SW2 whole entry, looked up): as the sequence (Q96SW2 whole entry, looked up, one chain of several) above

[10] = Drug metabolism in buffer pH 4 assessed as conversion to (2-(((5S,8S,10aR)-8-(((S)-5-amino-1-(benzhydrylamino)-1,5-dioxopentan-2-yl)carbamoyl)-3-(8-(2-(2,6-dioxopiperidin-3-yl)-1-oxoisoindolin-4-yl)oct-7-ynoyl)-6-oxodecahydropyrrolo[1,2-a][1,5]diazocin-5-yl)carbamoyl)-1H-indole-5-carbonyl)phosphonic acid by measured after 2 days at 37 degC by LC/MS/MS analysis; details: time 2.0 day
In short: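 Parent compound incubated in buffer at pH 4 or pH 8, at room temperature or 37 °C. Percentages of the parent, the hydrolysis product and the glutarimide ring-opened product followed over time, up to 96 h.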

[11] = (§3) Drug uptake in SCID mouse xenografted with human MOLM16 cells assessed as (2-(((5S,8S,10aR)-8-(((S)-5-amino-1-(benzhydrylamino)-1,5-dioxopentan-2-yl)carbamoyl)-3-(8-(2-(2,6-dioxopiperidin-3-yl)-1-oxoisoindolin-4-yl)oct-7-yno yl)-6-oxodecahydropyrrolo[1,2-a][1,5]diazocin-5-yl)carbamoyl)-1H-indole-5-carbonyl)phosphonic acid level in plasma at 50 mg/kg, iv measured after 1 hrs by LC-MS/MS; format: ADME, organism-based; details: in vivo; in short: as §2
[12] = as §3, with “tumor tissue” for “plasma”; format: ADME, organism-based; details: in vivo; in short: as §2
[13] = biological target: T3, Protein cereblon/Signal transducer and activator of transcription 2 (Homo sapiens); assay: Protac activity at CRBN/STAT2 in human MOLM16 cells assessed as STAT2 degradation at 0.25 to 100 uM incubated for 4 hrs by Western blot analysis; format: cell-based; details: dose 0.25-100 µM; in short: as §1
[14] = as §3, with “after 6” for “after 1”; format: ADME, organism-based; details: in vivo; in short: as §2
[15] = biological target: Protein cereblon/Signal transducer and activator of transcription 5A (Homo sapiens) (UniProt P42229+Q96SW2); assay: Protac activity at CRBN/STAT5 in human SU-DHL-1 cells […] at 0.25 to 100 uM incubated for 4 hrs by Western blot analysis; format: cell-based; details: dose lower 0.25 µM
Chain of Protein cereblon/Signal transducer and activator of transcription 5A (Homo sapiens) (P42229 whole entry, looked up): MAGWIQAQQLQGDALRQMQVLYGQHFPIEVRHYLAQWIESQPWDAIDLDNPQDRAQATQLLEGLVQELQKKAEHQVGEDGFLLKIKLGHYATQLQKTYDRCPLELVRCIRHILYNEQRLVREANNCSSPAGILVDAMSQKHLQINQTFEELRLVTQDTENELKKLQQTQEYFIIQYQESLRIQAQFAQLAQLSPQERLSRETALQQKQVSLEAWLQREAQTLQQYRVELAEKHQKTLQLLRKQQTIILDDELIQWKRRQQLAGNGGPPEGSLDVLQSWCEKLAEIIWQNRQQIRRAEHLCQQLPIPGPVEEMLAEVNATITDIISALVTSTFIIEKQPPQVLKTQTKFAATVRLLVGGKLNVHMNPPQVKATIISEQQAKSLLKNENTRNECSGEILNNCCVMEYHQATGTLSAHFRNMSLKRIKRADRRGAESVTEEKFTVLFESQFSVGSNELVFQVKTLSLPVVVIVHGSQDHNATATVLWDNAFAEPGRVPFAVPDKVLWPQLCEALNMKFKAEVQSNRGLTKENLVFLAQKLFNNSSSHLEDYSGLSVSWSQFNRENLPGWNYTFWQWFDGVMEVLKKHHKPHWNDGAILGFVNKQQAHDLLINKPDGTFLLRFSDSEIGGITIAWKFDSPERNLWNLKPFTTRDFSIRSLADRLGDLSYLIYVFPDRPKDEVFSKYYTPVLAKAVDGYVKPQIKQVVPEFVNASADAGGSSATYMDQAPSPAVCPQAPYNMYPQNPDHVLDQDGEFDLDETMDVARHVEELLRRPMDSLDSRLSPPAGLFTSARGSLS
Chain of Protein cereblon/Signal transducer and activator of transcription 5A (Homo sapiens) (Q96SW2 whole entry, looked up): as the sequence (Q96SW2 whole entry, looked up, one chain of several) above

[16] = biological target: Protein cereblon/Signal transducer and activator of transcription 3 (Homo sapiens, UniProt P40763+Q96SW2); assay: Protac activity at CRBN/STAT3 in human MOLM-16 cells assessed as degradation of STAT3 incubated for 4 hrs by western blot analysis; format: cell-based; details: molm16; in short: as §1
Chain of Protein cereblon/Signal transducer and activator of transcription 3 (P40763 whole entry): as the sequence (P40763 whole entry) above
Chain of Protein cereblon/Signal transducer and activator of transcription 3 (Q96SW2 whole entry): as the sequence (Q96SW2 whole entry, looked up, one chain of several) above

[17] = biological target: Protein cereblon/Signal transducer and activator of transcription 1-alpha/beta (Homo sapiens) (UniProt P42224+Q96SW2); assay: Protac activity at CRBN/STAT1 in human MOLM16 cells assessed as STAT1 degradation at 0.25 to 100 uM incubated for 4 hrs by Western blot analysis; format: cell-based; details: dose 0.25-100 µM; in short: as §1

## CC(=O)N1CC[C@H]2CC[C@@H](C(=O)N[C@@H](CCC(N)=O)C(=O)NC(c3ccccc3)c3ccccc3)N2C(=O)[C@@H](NC(=O)c2cc3cc(C(=O)P(=O)(O)O)ccc3[nH]2)C1
[1]
  Activity: inactive

## NC(=O)CC[C@H](NC(=O)[C@@H]1CC[C@@H]2CCN(C(=O)CCCCCC#Cc3cccc4c3CN(C3CCC(=O)NC3=O)C4=O)C[C@H](NC(=O)c3cc4cc(C(=O)P(=O)(O)O)ccc4[nH]3)C(=O)N21)C(=O)NC(c1ccccc1)c1ccccc1 (stereo partly specified)
[2]
  DC50: 17 nM
[3]
  concentration at 24 h: 1360 ng/mL
[4]
  Activity: Active
[5]
  Activity: 87%
[6]
  Ki: 5.1 nM
[7]
  concentration at 24 h: 1800 ng/g

## CC(=O)N1CC[C@H]2CC[C@@H](C(=O)N[C@@H](CCC(N)=O)C(=O)NC(c3ccccc3)c3ccccc3)N2C(=O)[C@@H](NC(=O)c2cc3cc(C(F)(F)P(=O)(O)O)ccc3[nH]2)C1
[1]
  Activity: inactive

## NC(=O)CC[C@H](NC(=O)[C@@H]1CC[C@@H]2CCN(C(=O)CCCCCC#Cc3cccc4c3CN(C3CCC(=O)NC3=O)C4=O)C[C@H](NC(=O)c3cc4cc(C(F)(F)P(=O)(O)O)ccc4[nH]3)C(=O)N21)C(=O)NC(c1ccccc1)c1ccccc1 (stereo partly specified)
[8]
  Activity: inactive
[9]
  Activity: inactive
[10]
  Drug metabolism: 50%
[11]
  Drug uptake: 48476 ng/mL
[12]
  Drug uptake: 6350 ng/g
[13]
  Activity: inactive
[14]
  Drug uptake: 25560 ng/mL
[15]
  Activity: inactive
[3]
  concentration at 24 h: 58 ng/mL
[16]
  DC50: 380 nM
[17]
  Activity: inactive
[6]
  Ki: 11.7 nM
[7]
  concentration at 24 h: 275 ng/g
